Measurements reported in ChEMBL document CHEMBL1138856, “Synthesis and anti-human immunodeficiency virus activity of 4'-branched (+/-)-4'-thiostavudines” (J Med Chem, 2006).

What was measured:
[1] = system: Human immunodeficiency virus 1; test: Antiviral activity against HIV1 3B in MT4 cells by MTT assay; format: functional, organism-based
[2] = Cytotoxicity against MT4 cells MTT assay; format: cell-based; settings: human
Method in brief: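 Mock-infected MT-4 cells were cultured with various compound concentrations in parallel with the antiviral assay (4 days, 37 °C). Viability was read by MTT. The value is the concentration reducing viability by 50%.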

[3] = Human immunodeficiency virus 1, 3B, MT4

| Compound | EC50 [1, 3] [µM] | CC50 [2] [µM] | EC50 ([1]; mt4) [µM] |
| --- | --- | --- | --- |
| Cc1cn([C@H]2C=CC(CO)(CO)S2)c(=O)[nH]c1=O (racemic) | > 100 | > 100 |  |
| COC(=O)[C@@]1(CO)C=C[C@H](n2cc(C)c(=O)[nH]c2=O)S1 (racemic) | > 100 | > 100 |  |
| Cc1cn([C@H]2C=C[C@](CO)(C(N)=O)S2)c(=O)[nH]c1=O (racemic) | > 100 | > 100 |  |
| C#C[C@@]1(CO)C=C[C@H](n2cc(C)c(=O)[nH]c2=O)O1 [CENSAVUDINE] | 0.06 | > 100 |  |
| C#C[C@@]1(CO)C=C[C@H](n2cc(C)c(=O)[nH]c2=O)S1 (stereo in doubt; (+)-29) |  | > 100 | > 20 |
| C#C[C@@]1(CO)C=C[C@H](n2cc(C)c(=O)[nH]c2=O)S1 (stereo in doubt; (-)-29) |  |  | 0.37 |
| C=C[C@@]1(CO)C=C[C@H](n2cc(C)c(=O)[nH]c2=O)S1 (racemic) | > 100 | > 100 |  |
| Cc1cn([C@H]2C=C[C@@H](CO)O2)c(=O)[nH]c1=O [STAVUDINE] | 0.51 | > 100 |  |
| Cc1cn([C@H]2C=C[C@@](C#N)(CO)S2)c(=O)[nH]c1=O (racemic) | 7.6 | > 100 |  |
| C#C[C@@]1(CO)C=C[C@H](n2cc(C)c(=O)[nH]c2=O)S1 (racemic) |  |  | 0.74 |
